HSF1 inhib = HSF1 inhibitors in luciferase reporter cells, primary screen, cell-based, NIH3T3, luminescence | NIH3T3-HGL HSE-luciferase, MG132-induced, luminescence 8 h; active compounds read low | activity change, negative = inhibition, % at 7.5 µM (by protocol) | hit rate 0.77% among 300,000 | AID 2098, 2009;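 active = more than half of replicate wells show activity change below -50%, luminescence cut by over half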;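 also: luciferase reports HSF-1 transcriptional activity via heat shock element; 0% = median of DMSO wells and -100% = zero luminescence signal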
AI-2 QS mod = Vibrio harveyi AI-2 quorum sensing modulators, primary screen, JMH597 strain, luminescence/OD600 ratio; Vibrio harveyi JMH597 AI-2 luminescence/OD600 ratio, 9 h; active compounds read low; strain lacks LuxN and CqsS sensors; 0 = neutral-control median; activity change, % at 7.5 µM; hit rate 0.4% among 300,000; AID 2094, 2009; in the data active = activity change below about -75%, passing the limit was not always enough;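 also: luminescence divided by OD600 gain over 9 h not by final OD600 alone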
ALR inh = inhibitors of human ALR sulfhydryl oxidase, primary screen, biochemical, H2O2 detection, HRP-luminol luminescence, single point | FAD-linked sulfhydryl oxidase ALR (Homo sapiens), P55789 | purified ALR, DTT oxidation | inhibition, % (test concentration not listed) | hit rate 3.8% among 290,000 | AID 485317, 2010;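 active = mean replicate inhibition above about 79%, with every replicate also reaching it, limit read from the data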
Target sequence (P55789 whole entry, looked up): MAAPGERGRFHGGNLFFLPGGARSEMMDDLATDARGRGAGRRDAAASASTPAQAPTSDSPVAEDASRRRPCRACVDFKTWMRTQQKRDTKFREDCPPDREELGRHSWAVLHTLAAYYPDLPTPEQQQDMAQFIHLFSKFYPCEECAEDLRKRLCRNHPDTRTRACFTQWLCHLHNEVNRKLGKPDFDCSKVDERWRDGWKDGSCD
PHOSPHO1 inh = PubChem AID 1565 | Phosphoethanolamine/phosphocholine phosphatase (Homo sapiens), Q8TCT1 | recombinant PHOSPHO1, absorbance phosphatase assay | inhibition, % at 13.3 µM | hit rate 1.1% among 290,000; in the data active = inhibition above about 60%
HSF-1 act = HSF-1 activators, primary screen, NIH3T3-HGL cells, MG132 stress, luminescence, single point | NIH3T3-HGL HSF-1 luciferase reporter, 8 h; 100% = twice DMSO control signal | activation, % at 9 µM | hit rate 1.7% among 300,000 | AID 504408, 2011;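 active = mean replicate activation of at least 50% with a set share of replicates each reaching 50%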;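 also: 0% = median of the neutral control wells and 100% = twice that signal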
core dimer inh = inhibitors of HCV core protein dimerization, primary screen, biochemical, TR-FRET, high-throughput; TR-FRET GST/Flag-core106 dimerization, 1536-well; inhibition, % at 5 µM; hit rate 0.33% among 300,000; AID 1899, 2009;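 active = inhibition above the mean of all tested compounds plus 3 SD, set per screening campaign, cut at about 45% in these data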
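assay system = GST-tagged and Flag-tagged HCV core protein residues 1-106 | controls = unlabelled core106 and no-GST-core106 wells | incubation = compound-protein-antibody incubation 4 h at 22.5 °C | probe or stimulus = Eu donor and XL665 acceptor anti-tag antibodies | read-out = % inhibition based on acceptor/donor emission ratio | signal = TR-FRET 671 and 617 nm emission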
Starred values were filed as active, the others as inactive; ? = inconclusive; . = not tested or not shown. Sampled rows, rich in hits. Any-hit rate of the full collection: about 6.8%.

SMILES	HSF1 inhib	AI-2 QS mod	ALR inh	PHOSPHO1 inh	HSF-1 act	core dimer inh
CC(=O)OCCN1C(=O)c2ccc(-c3nc4ccccc4c(=O)o3)cc2C1=O	-8	-12	33	.	3	-2
CCOc1ccc(NC(=O)Nc2cccc(C(=O)O)c2)cc1	-72*	16	-9	-14	-76	-2
CC(=O)Nc1ccc(Nc2nc3ccccc3nc2NS(=O)(=O)c2ccccc2)cc1	4	-8	98*	36	-4	4
Cn1c(SCC(=O)Nc2ccc(C(N)=O)cc2)nc2c(c1=O)SCC2	5	15	99*	24	4	16
CC12CN3CC(C)(CN(C1)C3c1cc(Br)ccc1O)C2=O (configuration not stated)	1	21	-1	-6	2	0
COc1cccc(-c2nc(CS(=O)(=O)CC(=O)NCCc3ccccc3)c(C)o2)c1	0	12	9	16	-10	8
CC1CCCCC1NC(=O)CCCn1c(=S)[nH]c2ccccc2c1=O (configuration not stated)	4	12	-11	-8	-8	5
N#CC(CO)(Cc1ccc(OC(F)F)cc1)c1nc2ccccc2[nH]1 (configuration not stated)	46	6	6	0	72*	3
Cc1ccccc1C(=O)NNC(=S)NC(=O)COc1ccccc1	-3	46	22	97*	2	-2
COc1ccc(CC(=O)Nc2ccccc2C(=O)N2CCCC2)cc1	-1	6	-4	.	-5	0
Cc1c(NC(=O)CSc2nc3ccccc3s2)c(=O)n(-c2ccccc2)n1C	2	34	99*	0	17	0
Cc1ccc2[nH]c(=S)cc(C)c2c1	-2	-2	-17	89*	15	6
CC(C)Cn1c(-c2csc3ccccc23)n[nH]c1=S	7	-8	95*	106*	6	-17
CSc1nc(-c2ccco2)nn1C(=O)c1ccccc1	0	24	1	23	-11	-2
CC1=NN(c2ccccc2)C(=O)/C1=C/C=C/c1ccccc1	6	27	1	-2	10	12
COc1cc(/C=C/C(=O)OCC(=O)N2CCN(C(=O)c3ccco3)CC2)ccc1O	-3	17	99*	-9	-2	-4
CC(C)Cn1c(N)c(C=O)c(=O)n(C)c1=O	-8	13	100*	17	5	0
Cn1c(=O)c2c(ncn2CC(=O)Nc2nc3ccc(F)cc3s2)n(C)c1=O	0	26	99*	7	-13	-1
CC1(C)OC(=O)C(=CNc2cccc(O)c2)C(=O)O1	-5	9	-5	42	8	-15
CC1(C)CC(NC(=O)c2ccccc2)CC(C)(C)N1	0	15	.	39	1	-3
O=C(CSC1CC(=O)N(c2ccc(C(=O)O)cc2)C1=O)Nc1ccc2ccccc2c1 (configuration not stated)	6	6	100*	28	6	-2
Cc1ccc(CN2CCCC(CO)(Cc3ccccc3C)C2)s1 (configuration not stated)	1	12	1	35	2	-1
NS(=O)(=O)c1ccc(CCN=Cc2ccccc2O)cc1	-7	13	-1	-2	-1	0
O=C1NC(=Nc2ccc(Cl)cc2)/C(=C/c2ccco2)S1	6	40	87*	-13	30	33
CCCCN(C(=O)c1cc(-c2ccco2)nc2ccccc12)c1c(N)n(CCC)c(=O)[nH]c1=O	.	.	-3	.	.	.
SMILES	HSF1 inhib	AI-2 QS mod	ALR inh	PHOSPHO1 inh	HSF-1 act	core dimer inh
COc1cc(/C=N/NS(=O)(=O)c2ccc3ccccc3c2)ccc1OCCN1CCOCC1	-6	20	99*	-13	-8	-9
Cc1ccc(C(=O)N/C(=C\c2ccc(Br)cc2)c2nc(=S)[nH][nH]2)cc1	-69*	22	-13	19	-75	9
CCc1ccc(C(=O)COC(=O)c2n[nH]c3ccccc23)cc1	18	-78*	.	12	?	1
Cc1cccc(NC(=O)c2nc[nH]c2C(=O)Nc2cccc(C)c2)c1	22	21	-2	-26	53*	-1
COc1ccc(S(=O)(=O)N/N=C/c2ccc(OCCN3CCOCC3)c(OC)c2)cc1	-10	1	21	-2	-18	3
O=C1NC(c2ccccc2)Nc2c1sc(=S)n2-c1ccccc1 (configuration not stated)	-2	15	10	-20	1	-6
